Drawing on ChEMBL document CHEMBL1240476, “Synthesis and antiproliferative activity of indolizinophthalazine-5,12-dione derivatives, DNA topoisomerase IB inhibitors” (Eur J Med Chem, 2010), this text covers IC50 and inhibition for twelve compounds.

SMILES strings stand for the structures. Where only a bound is given, the exact number is not on record here.

One test relates to MCF7. The experiment in a line: Cytotoxicity against human MCF7 cells after 48 hrs by MTT assay. The settings on record: MCF7, 48 h. It counts as functional, cell-based. (In general: Tetrazolium assays rely on reduction of a dye to a coloured formazan, in cell work by metabolically active cells.)
A short description of test [1]: Cytotoxicity against human GLC82 cells after 48 hrs by MTT assay. It counts as functional, cell-based. The note with it: GLC82, 48 h.
The subject of the next test is NCI-H460. Put plainly: Cytotoxicity against human NCI-H460 cells after 48 hrs by MTT assay. It counts as functional, cell-based. The settings on record: NCI-H460, 48 h.
Test [2] can be described thus: Cytotoxicity against human MCF7/ADR cells after 48 hrs by MTT assay. The test is classed as functional, cell-based. The note with it: NCI/ADR-RES.
Test [3] in a line: Inhibition of topoisomerase 1B-mediated relaxation of supercoiled pBR322 DNA at 125 uM after 30 mins by agarose gel electrophoresis. A digest of the protocol:
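TOP1-mediated relaxation of supercoiled DNA: enzyme and DNA incubated with serially diluted compound, 1 to 125 across four lanes. Controls were DNA without enzyme or drug, and DNA plus enzyme without drug. Read-out was the supercoiled versus relaxed DNA bands, scored as percent inhibition of TOP1 catalytic activity.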

Test [4] in a line: Inhibition of topoisomerase 1B-mediated relaxation of supercoiled pBR322 DNA at 1 uM after 30 mins by agarose gel electrophoresis. A digest of the protocol:
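TOP1 relaxation of supercoiled DNA was run with enzyme, DNA and serially diluted drug (1 to 125). Controls were DNA without enzyme or drug, and DNA plus enzyme without drug. Supercoiled and relaxed DNA bands were resolved by gel and compared.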

What is called IC50 is the concentration at which inhibition is half-maximal. A high value points to lower potency. Regarding `CCOC(=O)c1c2c(n3ccccc13)C(=O)c1cnncc1C2=O`, the IC50 (in the test on MCF7; in test [1]; in the test with NCI-H460; in test [2]) was more than 25 µM each time.

With `Cc1c2c(n3ccccc13)C(=O)c1cnncc1C2=O`, the IC50 was 1.67 µM in the test with MCF7, 1.92 µM in test [1], 1.21 µM in the test with NCI-H460 and 14.1 µM in test [2].

Regarding `COC(=O)c1c2c(n3ccccc13)C(=O)c1cnncc1C2=O`, the IC50 in the test with MCF7 came to 23.7 µM; in test [1] it was 13.7 µM; in the test with NCI-H460 it was 9.94 µM; in test [2], 17 µM.

On to `CCOC(=O)c1c2c(n3cccc(Cl)c13)C(=O)c1cnncc1C2=O`, for which the IC50 with MCF7 was 1.2 µM; in test [1], 1.09 µM; in the test on NCI-H460 it was 1.44 µM; in test [2] it was 1.6 µM.

For orientation: inhibition means the share of the control response that was lost under treatment. As to `N#Cc1c2c(n3ccccc13)C(=O)c1cnncc1C2=O`, the IC50 in the test with MCF7 was found to be 1.09 µM; in test [1], 1.13 µM; in the test on NCI-H460, 9.32 µM; in test [2], 0.81 µM. The figures for the inhibition in test [3] and in test [4] were 100% and 23%, respectively.

As to `CCOC(=O)c1c2c(n3cccc(C)c13)C(=O)c1cnncc1C2=O`, the IC50 in the test on MCF7 is 1.22 µM; in test [1], 10.3 µM; in the test on NCI-H460, 1.18 µM; in test [2], 1.55 µM.

As to `O=C1c2cnncc2C(=O)c2c1cc1ccccn21`, the IC50 with MCF7 was 14.7 µM; in test [1] it was 10.8 µM; in the test with NCI-H460, 11.4 µM; in test [2], 11.7 µM.

As for `CC[C@@]1(O)C(=O)OCc2c1cc1n(c2=O)Cc2cc3ccccc3nc2-1` [CAMPTOTHECIN], the IC50 (in test [1]; in the test on NCI-H460) was more than 25 µM each time. Also, the inhibition in test [3] came to 73%.

Turning to `CC(=O)c1c2c(n3cccc(F)c13)C(=O)c1cnncc1C2=O`, the IC50 worked out at 10.7 µM in the test with MCF7, 1.85 µM in test [1], 10.6 µM in the test with NCI-H460 and 13.2 µM in test [2].

With `CCOC(=O)c1c2c(n3cccc(O)c13)C(=O)c1cnncc1C2=O`, the IC50 in the test on MCF7 is 20.8 µM; in test [1], 11.6 µM; in the test with NCI-H460, 23.5 µM; in test [2], more than 25 µM.

Take `CC(=O)c1c2c(n3ccccc13)C(=O)c1cnncc1C2=O`: the IC50 stood at 24.7 µM in test [1], 21.3 µM in the test with NCI-H460 and 11.2 µM in test [2].

As to `CCOC(=O)c1c2c(n3cc(C)ccc13)C(=O)c1cnncc1C2=O`, the IC50 in the test with MCF7 was determined as 12.2 µM; in test [1] it was 9.87 µM; with NCI-H460, 11.1 µM; in test [2], 18.7 µM.
